Among the data in ChEMBL document CHEMBL2401735, “Synthesis and cytotoxicity of novel (thiazol-2-yl)hydrazine derivatives as promising anti-Candida agents” (Eur J Med Chem, 2013) are viability, MIC and CC50 values, retold here.

≈ marks a conversion by molar mass, not a printed value. A value given as a limit tells only on which side of the number the result lay.

A short description of data set [1]: Cytotoxicity against human Hep2 cells assessed as cell survival fraction at 100 ug/ml after 24 hrs by trypan blue exclusion assay (reference value: 97 to 98%). Type of data set: cell-based. The conditions noted are these: HEp-2 cells, read-out: Survival.
Data set [2] concerns Streptococcus alpha-hemolyticus. Kind of data set: Antibacterial activity against Streptococcus alpha-hemolyticus assessed as growth inhibition after 18 to 22 hrs by broth microdilution method.
Data set [3] is described as follows: Cytotoxicity against human Hep2 cells assessed as cell survival fraction at 0.005 ug/ml after 24 hrs by trypan blue exclusion assay (reference value: 97 to 98%). Type of data set: cell-based. The conditions noted are these: HEp-2 cells, read-out: Survival.
The subject of a further data set is Escherichia coli. Kind of data set: Antibacterial activity against Escherichia coli assessed as growth inhibition after 18 to 22 hrs by broth microdilution method. Type of data set: functional. The essentials: (§1)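 Bacterial isolates subcultured for purity, identified conventionally. Broth microdilution per NCCLS in Mueller-Hinton II broth; plates with growth control (no compound) and medium-only control, incubated 18-22 h at 35 °C. MIC taken as lowest concentration giving complete growth inhibition by unaided eye.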
On the technique in general: Dilution methods test growth across graded concentrations, often in twofold steps.

Data set [4] in a line: Cytotoxicity against human Hep2 cells assessed as reduction of cell viability after 24 hrs by trypan blue exclusion assay. Type of data set: cell-based. The conditions noted are these: HEp-2 cells. The gist of the method: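 Hep2 cells in DMEM with 10% FBS, penicillin-streptomycin, 5% CO₂, 37 °C. Cells at 1 × 10⁵/mL exposed 24 h to seven concentrations (0.005-100 µg/mL), DMSO ≤0.5% final; controls were medium alone, DMSO, and 1 mM sodium nitroprusside. Cells scraped, allowed 30 min recovery, mixed 1:1 with 0.4% trypan blue, counted by hemocytometer by two operators.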

A further data set concerns Nakaseomyces glabratus. Kind of data set: Anticandida activity against Candida glabrata clinical isolate assessed as growth inhibition after 24 hrs by broth microdilution method. Type of data set: functional. The essentials: (§2)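 Clinical Candida isolates subcultured for purity and optimal growth before testing; compounds dissolved in DMSO. Broth microdilution per NCCLS in Sabouraud dextrose broth, serial dilutions, inoculum about 10³/mL, with growth control and medium-only control; 24 h incubation at 37 °C. MIC is the lowest concentration giving complete visible inhibition.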

Data set [5] in a line: Cytotoxicity against human Hep2 cells assessed as cell survival fraction at 50 ug/ml after 24 hrs by trypan blue exclusion assay (reference value: 97 to 98%). Type of data set: cell-based. The conditions noted are these: HEp-2 cells, read-out: Survival.
Data set [6] can be described thus: Cytotoxicity against human Hep2 cells assessed as cell survival fraction at 5 ug/ml after 24 hrs by trypan blue exclusion assay (reference value: 97 to 98%). Type of data set: cell-based. The conditions noted are these: HEp-2 cells, read-out: Survival.
The subject of another data set is Staphylococcus warneri. Nature of the data set: Antibacterial activity against Staphylococcus warneri assessed as growth inhibition after 18 to 22 hrs by broth microdilution method. Type of data set: functional. The essentials: as §1
The next data set deals with Proteus mirabilis. Nature of the data set: Antibacterial activity against Proteus mirabilis assessed as growth inhibition after 18 to 22 hrs by broth microdilution method. Type of data set: functional. The gist of the method:
as §1

Data set [7] in a line: Cytotoxicity against human Hep2 cells assessed as cell survival fraction at 10 ug/ml after 24 hrs by trypan blue exclusion assay (reference value: 97 to 98%). Type of data set: cell-based. The conditions noted are these: HEp-2 cells, read-out: Survival.
Data set [8] is described as follows: Cytotoxicity against human Hep2 cells assessed as cell survival fraction at 0.5 ug/ml after 24 hrs by trypan blue exclusion assay (reference value: 97 to 98%). Type of data set: cell-based. The conditions noted are these: HEp-2 cells, read-out: Survival.
Data set [9] can be described thus: Cytotoxicity against human Hep2 cells assessed as cell survival fraction at 0.05 ug/ml after 24 hrs by trypan blue exclusion assay (reference value: 97 to 98%). Type of data set: cell-based. The conditions noted are these: HEp-2 cells, read-out: Survival.
The subject of another data set is Staphylococcus aureus. Kind of data set: Antibacterial activity against Staphylococcus aureus assessed as growth inhibition after 18 to 22 hrs by broth microdilution method. Type of data set: functional. The gist of the method: as §1
A further data set deals with [Candida] sake. Nature of the data set: Anticandida activity against Candida sake clinical isolate assessed as growth inhibition after 24 hrs by broth microdilution method. Type of data set: functional. The conditions noted are these: Fermentozyma sake. The gist of the method: as §2
A further data set concerns Enterococcus faecalis. Nature of the data set: Antibacterial activity against […] assessed as growth inhibition after 18 to 22 hrs by broth microdilution method. Type of data set: functional. The essentials:
as §1

Another data set relates to Candida tropicalis. Nature of the data set: Anticandida activity against Candida tropicalis clinical isolate assessed as growth inhibition after 24 hrs by broth microdilution method. Type of data set: functional. The essentials: as §2
A further data set has as its system Pichia kudriavzevii. Nature of the data set: Anticandida activity against Candida krusei clinical isolate assessed as growth inhibition after 24 hrs by broth microdilution method. Type of data set: functional. The gist of the method:
as §2

The subject of another data set is Candida parapsilosis. Kind of data set: Anticandida activity against Candida parapsilosis clinical isolate assessed as growth inhibition after 24 hrs by broth microdilution method. Type of data set: functional. The conditions noted are these: Lodderomyces parapsilosis. The gist of the method: as §2
The next data set relates to Klebsiella oxytoca. Kind of data set: Antibacterial activity against Klebsiella oxytoca assessed as growth inhibition after 18 to 22 hrs by broth microdilution method. Type of data set: functional. The gist of the method: as §1
The next data set deals with Enterobacter sp. Nature of the data set: Antibacterial activity against Enterobacter spp. assessed as growth inhibition after 18 to 22 hrs by broth microdilution method. Type of data set: functional. The essentials: as §1
In the next data set the test system is Candida albicans. Nature of the data set: Anticandida activity against Candida albicans clinical isolate assessed as growth inhibition after 24 hrs by broth microdilution method. Type of data set: functional. The essentials:
as §2

The term MIC denotes the lowest concentration found to suppress growth. The CC50 is the concentration that lowers cell viability or growth by half. For the compound `CCCC/C(CC)=N/Nc1nc(-c2ccc(OC)cc2)cs1`, the viability at 24 h, 100 ug/ml in data set [1] came to 0%. The MIC in data set [2] was more than 256 µg/mL; with Escherichia coli, more than 256 µg/mL; in the data set with Nakaseomyces glabratus, 0.5 µg/mL (≈ 1.58 µM); in the data set with Staphylococcus warneri it was more than 256 µg/mL; with Proteus mirabilis, more than 256 µg/mL; in the data set on Staphylococcus aureus, more than 256 µg/mL. For the same compound, the MIC in [Candida] sake is 2 µg/mL (≈ 6.3 µM); in the data set with Enterococcus faecalis, more than 256 µg/mL; with Candida tropicalis, 2 µg/mL (≈ 6.3 µM); with Pichia kudriavzevii, 2 µg/mL (≈ 6.3 µM); with Candida parapsilosis it was 2 µg/mL (≈ 6.3 µM); in the data set on Klebsiella oxytoca, more than 256 µg/mL. Besides, the MIC with Enterobacter sp. was more than 256 µg/mL; in the data set with Candida albicans, 0.25 µg/mL (≈ 0.788 µM). Also, the viability at 24 h, 0.005 ug/ml in [3] was 93%. Also, the CC50 at 24 h in [4] was 35 µg/mL (≈ 110 µM). In addition, in [5], the viability at 24 h, 50 ug/ml is 0%. Further, in data set [6], the viability at 24 h, 5 ug/ml worked out at 81%. The viability at 24 h, 10 ug/ml in data set [7] is 70.2%. For the same compound, the viability at 24 h, 0.5 ug/ml in data set [8] is 84%. Besides, in [9], the viability at 24 h, 0.05 ug/ml turned out to be 90.2%.

As to `CCC(CC)=NNc1nc(-c2ccc(C)cc2)cs1`, in [1], the viability at 24 h, 100 ug/ml came to 77%. For the same compound, the MIC is more than 256 µg/mL in data set [2]; more than 256 µg/mL in the data set on Escherichia coli; 0.25 µg/mL (≈ 0.914 µM) in the data set on Nakaseomyces glabratus; more than 256 µg/mL with Staphylococcus warneri; more than 256 µg/mL with Proteus mirabilis; more than 256 µg/mL with Staphylococcus aureus. Besides, the minimum inhibitory concentration (MIC) is 2 µg/mL (≈ 7.32 µM) in data set [Candida] sake; more than 256 µg/mL in the data set on Enterococcus faecalis; 2 µg/mL (≈ 7.32 µM) in the data set with Candida tropicalis; 2 µg/mL (≈ 7.32 µM) with Pichia kudriavzevii; 2 µg/mL (≈ 7.32 µM) in the data set on Candida parapsilosis; more than 256 µg/mL in the data set on Klebsiella oxytoca. Moreover, the MIC was more than 256 µg/mL in the data set with Enterobacter sp. and 0.5 µg/mL (≈ 1.83 µM) with Candida albicans. In addition, the viability at 24 h, 0.005 ug/ml in [3] amounted to 94.6%. Further, the CC50 at 24 h in data set [4] was not below 100 µg/mL. The viability at 24 h, 50 ug/ml in [5] worked out at 67%. The viability at 24 h, 5 ug/ml in data set [6] amounted to 84%. In addition, the viability at 24 h, 10 ug/ml in data set [7] stood at 72.4%. The viability at 24 h, 0.5 ug/ml in data set [8] amounted to 86%. Also, in data set [9], the viability at 24 h, 0.05 ug/ml worked out at 92.2%.

On to `CCCCC/C(C)=N/Nc1nc(-c2ccc(C)cc2)cs1`, for which the MIC in data set [2] was more than 256 µg/mL; in the data set with Escherichia coli, more than 256 µg/mL; in the data set with Nakaseomyces glabratus, 2 µg/mL (≈ 6.63 µM); in the data set with Staphylococcus warneri, more than 256 µg/mL; in the data set on Proteus mirabilis it was more than 256 µg/mL; in the data set with Staphylococcus aureus, more than 256 µg/mL. Besides, the MIC in data set [Candida] sake was 8 µg/mL (≈ 26.5 µM); in the data set with Enterococcus faecalis, more than 256 µg/mL; in the data set with Candida tropicalis, 4 µg/mL (≈ 13.3 µM); in the data set with Pichia kudriavzevii it was 8 µg/mL (≈ 26.5 µM); with Candida parapsilosis, 8 µg/mL (≈ 26.5 µM); in the data set with Klebsiella oxytoca it was more than 256 µg/mL. The MIC in the data set with Enterobacter sp. is more than 256 µg/mL; with Candida albicans, 0.5 µg/mL (≈ 1.66 µM).

Turning to `COc1ccc(-c2csc(NN=C(C)C)n2)cc1`, the MIC is more than 256 µg/mL in data set [2]; more than 256 µg/mL in the data set on Escherichia coli; 0.5 µg/mL (≈ 1.91 µM) in the data set with Nakaseomyces glabratus; more than 256 µg/mL in the data set on Staphylococcus warneri; more than 256 µg/mL in the data set with Proteus mirabilis; more than 256 µg/mL in the data set on Staphylococcus aureus. The MIC is 16 µg/mL (≈ 61.2 µM) in data set [Candida] sake; more than 256 µg/mL with Enterococcus faecalis; 2 µg/mL (≈ 7.65 µM) in the data set on Candida tropicalis; 16 µg/mL (≈ 61.2 µM) in the data set on Pichia kudriavzevii; 16 µg/mL (≈ 61.2 µM) with Candida parapsilosis; more than 256 µg/mL in the data set with Klebsiella oxytoca. The MIC with Enterobacter sp. was more than 256 µg/mL; in the data set with Candida albicans, 0.25 µg/mL (≈ 0.957 µM).

For the compound `CCC/C(C)=N/Nc1nc(-c2ccc(OC)cc2)cs1`, the viability at 24 h, 100 ug/ml in [1] was found to be 0%. Further, the MIC in data set [2] is more than 256 µg/mL; with Escherichia coli, more than 256 µg/mL; in the data set with Nakaseomyces glabratus, 2 µg/mL (≈ 6.91 µM); with Staphylococcus warneri, more than 256 µg/mL; with Proteus mirabilis it was more than 256 µg/mL; with Staphylococcus aureus it was more than 256 µg/mL. The MIC in data set [Candida] sake is 2 µg/mL (≈ 6.91 µM); in the data set on Enterococcus faecalis, more than 256 µg/mL; in the data set with Candida tropicalis, 2 µg/mL (≈ 6.91 µM); in the data set on Pichia kudriavzevii it was 2 µg/mL (≈ 6.91 µM); in the data set on Candida parapsilosis, 2 µg/mL (≈ 6.91 µM); in the data set with Klebsiella oxytoca, more than 256 µg/mL. Moreover, the results for the MIC in the data set on Enterobacter sp. and in the data set on Candida albicans were more than 256 µg/mL and 0.25 µg/mL (≈ 0.864 µM), respectively. The viability at 24 h, 0.005 ug/ml in data set [3] was determined as 92%. For the same compound, the CC50 at 24 h in data set [4] came to 36 µg/mL (≈ 124 µM). For the same compound, the viability at 24 h, 50 ug/ml in [5] stood at 0%. For the same compound, the viability at 24 h, 5 ug/ml in [6] turned out to be 83%. The viability at 24 h, 10 ug/ml in data set [7] was determined as 75.5%. Besides, in data set [8], the viability at 24 h, 0.5 ug/ml came to 88%. Further, the viability at 24 h, 0.05 ug/ml in data set [9] worked out at 90%.
